# Screens as filed in PubChem BioAssay.
# Sampled rows, rich in hits. Any-hit rate of the full collection: about 9.6%.
# PMI activator = activators of human phosphomannose isomerase; activation factor at 20 µM; purified human PMI, coupled resazurin fluorescence, 20 min; active compounds read high; 1 = vehicle control, 0 substrate-free wells; actives 0.005% (n = 190,000); AID 1214; P34949;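 active = activation factor of 2 or more at 20 µM, relative to plate controls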
# Target sequence (P34949 whole entry, looked up): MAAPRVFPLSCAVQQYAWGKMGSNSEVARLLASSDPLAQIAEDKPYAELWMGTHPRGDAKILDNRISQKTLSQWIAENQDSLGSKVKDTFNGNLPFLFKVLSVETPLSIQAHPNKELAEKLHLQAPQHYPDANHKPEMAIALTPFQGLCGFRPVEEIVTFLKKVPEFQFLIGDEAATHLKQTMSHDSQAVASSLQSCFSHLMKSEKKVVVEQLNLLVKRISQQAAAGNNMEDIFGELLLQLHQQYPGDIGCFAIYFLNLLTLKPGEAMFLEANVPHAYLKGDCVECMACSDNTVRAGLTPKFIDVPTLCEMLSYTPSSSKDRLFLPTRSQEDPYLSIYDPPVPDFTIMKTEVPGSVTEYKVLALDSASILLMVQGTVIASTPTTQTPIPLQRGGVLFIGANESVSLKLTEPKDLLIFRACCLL
# HCT116 bCat-KO = beta-catenin-lacking colon tumor cell growth suppression. actives 1.5% (n = 140,000). HCT116 beta-catenin knockout viability, CellTiter-Glo, 60 h; active compounds read low. AID 818. viability, % at 10 µM;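 active = viability at or under a set limit, the compound median less 4 SD, cut at about 6% in these data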;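 note: 0% = Hyamine 1622 control at 20 µM and 100% = untreated cell control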
# PTEN del growth = PTEN-deleted cell growth suppression | HCT116 PTEN-null viability, CellTiter-Glo, 60 h; active compounds read low | viability, % at 10 µM | AID 827 | actives 1.2% (n = 140,000);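 active = viability at or below a set limit, 4 SD under the median of all tested compounds, cut at about 3.7% in these data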;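 note: PTEN knockout HCT116 line with beta catenin targeted HCT116 as companion control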
# PMI act hi M6P = increases human PMI activity with near-saturating mannose 6-phosphate; P34949; coupled PMI enzyme assay, resazurin fluorescence, 20 min; active compounds read high; 1 = untreated enzyme, 0 = substrate-free blank; activation factor at 20 µM; actives 0.34% (n = 190,000);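 active = activation factor of 2 or more at 20 µM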
#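 Test system: Human PMI in coupled enzyme assay | Input: 15 ng/mL PMI | Medium: HEPES-buffered pH 7.4 with magnesium and detergent | Compound: One concentration, 20 µM, in 1% DMSO | Incubation: Enzyme reaction with compound 20 min at room temperature | Detection: Diaphorase-driven resazurin-to-resorufin fluorescence, excitation 544, emission 590 nm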
# Lmaj promast = reduces viability of Leishmania major promastigotes; inhibition, % at 10 µM; actives 9% (n = 200,000); resazurin fluorescence viability; in the data active = inhibition above about 50%;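 note: promastigotes grown with compound for 44 hours at 28 °C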
# Starred values were filed as active, the others as inactive; x = no result given.
SMILES,PMI activator,HCT116 bCat-KO,PTEN del growth,PMI act hi M6P,Lmaj promast
Cc1ccc(C)c(NC(=S)N2CCC(N(C)CC3CCCO3)CC2)c1 (stereo unspecified),1,100,104,1.1,91*
O=C1COc2ccc(C(=O)c3ccccc3)cc2CN1,0.9,96,107,1,-9
Cc1cc(CNC(=S)Nc2cccc(Cl)c2Cl)nn1C,1,x,x,1,2
Cc1cccc(N2CCN(C(=O)Cc3ccc(-n4c(=O)[nH]c5ccsc5c4=O)cc3)CC2C)c1 (stereo unspecified),0.8,84,84,0.9,56*
Cc1ccccc1N1C(=O)CN(Cc2sccc2C)C1=S,1.1,81,84,1,93*
CC(Nc1cccc2ccccc12)C(=O)N/N=C/c1ccc([N+](=O)[O-])cc1 (stereo unspecified),0.8,77,71,0.6,0
CCCCn1nc2cc(C(=O)NCc3ccc(OC(F)(F)F)cc3)ccc2c1OC,0.8,95,102,0.8,1
COc1ccc(/C=C2\CCC/C(=C\C=N\N(C)C)C2=O)cc1,1,x,x,1,93*
O=C(Oc1cc(=O)oc2ccccc12)c1cccnc1Cl,1.2,92,100,1.3,-9
COC(=O)C1=C(C(=O)OC)C(c2cc(Br)ccc2O)c2sc(=O)[nH]c2S1 (stereo unspecified),0.8,92,98,0.7,65*
CCOC(=O)C1=C(C)OC(N)=C(C#N)C1c1ccc(C)s1 (stereo unspecified),0.9,x,x,0.8,4
Cc1ccc(C(=O)Nc2ccccc2C(=O)NC(Cc2ccccc2)C(=O)O)cc1 (stereo unspecified),1.1,x,x,1.1,4
O=C(Nc1nccs1)c1c(O)c2cccc3c2n(c1=O)CCC3,1,25,18,1,96*
CCC(Sc1nc2cc(OC)c(OC)cc2c(=O)n1Cc1ccco1)C(=O)NCCOC (stereo unspecified),1,94,92,1,10
Cc1cccnc1Nc1nc(-c2ccc(O)c(O)c2)cs1,0.5,34,16,0.5,58*
COC(=O)c1c(NC(=O)CSc2nnc3ccccn23)sc2c1CCC2,0.9,87,90,0.9,56*
COc1ccc(OC)c(-n2c(SCC(N)=O)nnc2-c2c[nH]c3ccccc23)c1,1,98,107,0.9,-4
O=c1cc(CSc2ccc(Cl)cc2)nc(-c2ccncc2)[nH]1,1.1,x,x,1.1,-9
O=C(OCC(=O)C12CC3CC(CC(C3)C1)C2)c1cccnc1,0.9,x,x,0.9,11
CCCCNc1oc(-c2ccc(OC)cc2)nc1S(=O)(=O)c1ccccc1,1.1,95,96,1.4,2
CCN(CC)CCCNc1oc(-c2cccc(Cl)c2)nc1C#N,1,40,48,1,101*
Cc1ccc2nc(-c3cccc(NS(C)(=O)=O)c3)cc(-c3ccccc3)c2c1,0.9,77,72,1,20
Cc1ccc(-n2nnnc2Sc2ccc(S(=O)(=O)NCCN(C)C)cc2[N+](=O)[O-])cc1,1,1.7*,1.6*,0.9,100*
CC(C)(C)n1nnnc1C(c1ccc(F)cc1)N(Cc1ccc(F)cc1)Cc1ccco1 (stereo unspecified),0.9,9,16,0.9,18
N#CC(c1ccccc1)N(CCCCl)C(=O)c1ccccc1 (stereo unspecified),1,82,90,1.1,13
SMILES,PMI activator,HCT116 bCat-KO,PTEN del growth,PMI act hi M6P,Lmaj promast
O=C1c2cnc3nc(SCc4cccc(Cl)c4)nn3c2CC2c3ccccc3CCN12 (stereo unspecified),1.1,59,61,1,56*
Cc1nonc1C1CCCN1Cc1cn[nH]c1-c1ccc2c(c1)OCO2 (stereo unspecified),0.9,x,x,0.9,14
Cc1cccc(N=C2NC(=O)/C(=C3/C(=O)N(C)c4ccccc43)S2)c1C,1,79,82,1,68*
COc1ccc(C2CC(c3ccccc3)=NN2C(=O)CN2CCN(Cc3ccccc3)CC2)cc1 (stereo unspecified),1,x,x,1.1,54*
COc1ccc(N2CCN(CCCNC(=O)C3CCC(CNc4nc(=S)[nH]c5ccccc45)CC3)CC2)cc1 (stereo unspecified),0.9,x,x,1,86*
Cc1cccc(NC(=O)c2ccc([N+](=O)[O-])o2)n1,1.1,3.3*,2.5*,1,96*
O=C(NC(=S)NNC(=O)c1cnccn1)c1ccc(F)cc1,0.7,x,x,1.1,100*
CN(C)S(=O)(=O)Nc1cc(Cl)cc(Cl)c1,1,x,x,1,-6
CC1(C)Cc2c(c(N3CCOCC3)nc3sc(C#N)c(N)c23)CS1,0.8,91,95,0.9,-1
O=C(Nc1ccc2c(c1)CCC2)c1cc(S(=O)(=O)Nc2ccc(F)cc2)c(Cl)cc1Cl,1,67,64,1,60*
Cc1cc(C)cc(N=c2c([N+](=O)[O-])nn(-c3ccc(Cl)cc3)n2O)c1,1.1,x,x,1,95*
CC(C)(C)NC(=O)c1cccc2c1OC(C)(C)C2,0.9,91,95,0.9,5
c1cn(CCCNc2ncnc3nc[nH]c23)cn1,0.9,99,102,0.9,0
O=C(N/C(=C/c1ccco1)C(=O)N1CCCCC1)c1cccs1,0.9,92,89,0.9,-4
Cc1ccc(C)n1-c1ccc(NC(=O)c2ccccc2)cc1,1,18,19,0.9,58*
Cc1nn(Cc2ccc(Cl)c(Cl)c2)c(C)c1NC(=O)c1cc(-c2ccc3c(c2)OCO3)on1,1,1.5*,1.8*,1.1,77*
O=S(=O)(c1ccccc1)N1CCC2(CC1)OCCO2,0.9,x,x,0.9,-5
O=C1c2[nH]nc(-c3ccccc3O)c2C(c2cccc(Cl)c2)N1Cc1ccco1 (stereo unspecified),0.8,62,49,0.9,79*
CC(C)CCn1nnnc1CN1CCN(c2ccccc2)CC1,1.1,x,x,1.1,-2
CC(=O)c1ccccc1NC(=O)Cn1c(=O)cnc2ccccc21,1,67,79,1,58*
CCOc1ccccc1OCCCCN1CCCC1,0.8,88,93,0.9,17
CN1C2C=C(N(CCc3c[nH]c4ccccc34)C(=O)c3ccc(Cl)cc3)CC1CC2 (stereo unspecified),1,46,36,1,101*
O=c1[nH]c(SCc2ccc([N+](=O)[O-])cc2)nc2[nH]ncc12,1,x,x,1,-5
CS(=O)(=O)N1CCN(c2ccccc2NC(=O)c2ccc([N+](=O)[O-])o2)CC1,0.9,x,x,0.9,100*
CCN(CC)CC(=O)Nc1c(C)cc(C)cc1C,x,85,84,x,-3
SMILES,PMI activator,HCT116 bCat-KO,PTEN del growth,PMI act hi M6P,Lmaj promast
O=C(Nc1nc(-c2ccccc2)cs1)C1CCCN(S(=O)(=O)c2cccc([N+](=O)[O-])c2)C1 (stereo unspecified),0.8,63,67,0.8,93*
Cc1ccc(NC(=O)Cc2nc(CCl)cs2)cc1,1.2,89,91,1.9,68*
Fc1ccc(NCc2n[nH]c(=S)n2Cc2ccccc2)cc1,1,x,x,1,-8
CN1CCN(C(=S)c2cn(Cc3cccc(F)c3)c3ccccc23)CC1,1,x,x,1.1,23
C=CCNc1nc(Nc2ccc([N+](=O)[O-])cc2)nc(OCC)n1,0.9,93,95,1,7
C/C=C/c1ccc(OCCCCNCc2ccco2)c(OC)c1,0.9,x,x,0.9,93*
